CHO parental Ca: signal in parental CHO cells, OX1R antagonist counter-screen; parental CHO-K1, ATP-induced calcium, Fluo-8 fluorescence; inhibition, % at 5.6 µM; actives 0.63% (n = 330,000);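 active means inhibition above that plate's mean sample inhibition plus 3 SD, cut at about 26% in these data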
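test system = CHO parental line | reagent = ATP stimulus | measured by = intracellular calcium via Fluo-8 no-wash fluorescent dye | control set = ATP and no-ATP DMSO wells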
M1 ag parental: nonselective activator or artifact in parental CHO-K1 cells. AID 602248. actives 0.48% (n = 360,000). activation, % at 3 µM. Fluo-8 calcium fluorescence; scaled to maximal ATP response, vehicle zero; in the data active means activation above about 15%;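 further: untransfected CHO-K1 host cells lacking M1 receptor as counterscreen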
CHO-K1 Ca antag: nonselective inhibitor or artifact in parental CHO-K1 cells; ATP-induced calcium, Fluo-8 fluorescence; inhibition, % at 3 µM; actives 0.6% (n = 360,000); AID 602250;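 active means inhibition above a per-plate cutoff, the plate's mean sample inhibition plus 3 SD, cut at about 24% in these data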
OX1R antag-1: antagonists of human orexin 1 receptor. O43613. CHO/OX1R cells, Fluo-8 calcium fluorescence, orexin A. inhibition, % at 5 µM. actives 0.43% (n = 330,000);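 active means inhibition above its plate's threshold, mean inhibition of all tested compounds on the plate plus 3 SD, cut at about 37% in these data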
Target sequence (O43613 whole entry, looked up): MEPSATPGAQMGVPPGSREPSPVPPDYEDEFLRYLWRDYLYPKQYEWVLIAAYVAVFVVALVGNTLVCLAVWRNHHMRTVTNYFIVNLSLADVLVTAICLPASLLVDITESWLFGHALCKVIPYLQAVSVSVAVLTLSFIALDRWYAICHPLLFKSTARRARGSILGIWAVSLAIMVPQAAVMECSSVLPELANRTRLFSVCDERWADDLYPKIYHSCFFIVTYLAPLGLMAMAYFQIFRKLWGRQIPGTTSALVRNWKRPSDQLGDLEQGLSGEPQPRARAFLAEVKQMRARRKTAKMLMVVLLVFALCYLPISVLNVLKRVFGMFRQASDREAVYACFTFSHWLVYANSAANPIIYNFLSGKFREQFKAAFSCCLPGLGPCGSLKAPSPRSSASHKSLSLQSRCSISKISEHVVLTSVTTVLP
OX1R antag-2: blocks the human orexin 1 receptor | O43613 | OX1R-expressing cells, FRET antagonist read-out | inhibition, % at 6.6 µM | actives 1.8% (n = 330,000) | AID 485270; in the data active means inhibition mostly above about 38%, no sharp cut-off; inactive means mostly below about 40%
CHO-K1 Ca PAM: M1 PAM counterscreen hit in parental CHO-K1 cells | ATP EC20, Fluo-8 calcium fluorescence; 0% at ATP EC20, 100% at ATP max | activation, % at 3 µM | actives 0.02% (n = 360,000);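 active means activation above the run cutoff, the mean activation of all test compounds plus 3 SD, cut at about 40% in these data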;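 further: peak over basal fluorescence ratio in a 140 s read after ATP addition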
Each line names hits and unclear results; the compound was inactive in the other large screens. Rows were chosen to be rich in hits. Some 2.9% of all compounds tested hit in one or more screens of this group.

O=S(=O)(Nc1ccccc1OC(F)F)c1ccc(S(=O)(=O)N2CCCC2)cc1	OX1R antag-2 30.6
CCc1cccc(NC(=O)COC(=O)c2cc([N+](=O)[O-])ccc2N2CCOCC2)c1	none
CCc1nnc(N/N=C/c2ccc(O)c(OC)c2)n1N	OX1R antag-2 58.5
COc1ccc(OC)c(CCNC(=O)Cc2ccc(NC(=O)C3=C(C)OCCS3)cc2)c1	none (no result: CHO parental Ca, OX1R antag-1, OX1R antag-2)
COc1ccc(-n2nc3ccccc3n2)cc1	none
O=C(Nc1cc(Cl)cc(Cl)c1)Nc1cnccn1	CHO parental Ca 35.9, CHO-K1 Ca antag 29.6
O=C1c2ccccc2CC1Sc1nnc(-c2ccncc2)o1 (centres undefined)	CHO-K1 Ca antag 23.9
COc1ccc(CC(=O)Nc2ccncc2Cl)cc1	CHO parental Ca 35
CCOc1ccc(NC(=O)Nc2cc(OCC(F)(F)F)cc(OCC(F)(F)F)c2)cc1	none
O=C(CSc1cccc[n+]1[O-])Nc1cc(Cl)ccc1[N+](=O)[O-]	OX1R antag-2 38.3
O=C(/C=C/c1ccc([N+](=O)[O-])cc1)NCc1ccccn1	OX1R antag-2 75
O=C1NC[C@@H](c2ccccc2)OC(=O)[C@H](Cc2ccc(F)cc2)C/C=C\C[C@H]1CC(=O)N(CCO)Cc1ccccc1	none
O=C(Nc1ccc(F)cc1)Nc1cnccn1	none
CC(C)Nc1ncnc2ccc(Br)cc12	CHO parental Ca 28.9
Cc1cc(OCc2cc(C(=O)N3CCN(CC4CC4)CC3)no2)cc(C)c1Cl	none
CCOCCC(=O)Nc1ccc2c(c1)c(=O)n(C)n2Cc1cccc(C(F)(F)F)c1	none (no result: CHO parental Ca, OX1R antag-1, OX1R antag-2)
O=C(C[n+]1cccc2ccccc21)c1ccccc1	none
N#C/C(=C/c1ccc(O)cc1)C(=O)NCc1ccc(Cl)cc1	none
COC(=O)[C@@H](NC(=O)N1CCN(C(=O)C2COc3ccccc3O2)CC1)C(C)C (some centres undefined)	none
Cc1ccc(CNC(=O)[C@H](Cc2ccccc2)NC(=O)C2CCNCC2)cc1	CHO-K1 Ca antag 30.6
COc1cccc(NC(=O)Cc2c(O)c3ccccc3[nH]c2=O)c1	CHO-K1 Ca antag 25
C=CCn1c(COc2ccc(CC)cc2)nnc1SC/C(O)=C(\C#N)c1nc2ccccc2[nH]1	CHO-K1 Ca antag 26
O=C(CNC(=O)c1ccccc1)N/N=C/c1ccc([N+](=O)[O-])s1	OX1R antag-2 47
O=C(NCCn1cc(SCC(=O)N2CCOCC2)c2ccccc21)c1c(F)cccc1F	none
Cc1ccc(NC(=O)Nc2ccc(F)cc2)cc1Cl	CHO parental Ca 40.5, CHO-K1 Ca antag 25.8
Nc1ccccc1SC1CC(=O)N(c2ccc3c(c2)OCCO3)C1=O (centres undefined)	none
CCOC(=O)C1=C[C@@H](C(C)(C)C)N(S(=O)(=O)c2ccc(C)cc2)[C@H]1c1ccccc1Cl	CHO-K1 Ca antag 24.2 (no result: CHO parental Ca, OX1R antag-1, OX1R antag-2)
O=C1CCCC(O)=C1N=Nc1cccc(C(=O)O)c1	OX1R antag-2 70
COc1cc(C(=O)NCC(c2cccs2)N2CCOCC2)cc(Br)c1OCc1ccccc1 (centres undefined)	none
O=C(Cn1c(=O)oc2cc(S(=O)(=O)N3CCCCCC3)ccc21)NC1CCCCCCC1	none
N#C/C(=C\c1c[nH]c2ccc(Br)cc12)c1ccccn1	OX1R antag-1 60, OX1R antag-2 83
COc1ccc(NC(=O)COc2ccc(N(C)S(=O)(=O)c3ccc(Cl)cc3)cc2)cc1OC	CHO parental Ca 90.1, CHO-K1 Ca antag 27.2, OX1R antag-1 51.4, OX1R antag-2 45.3
Cc1ccc(S(=O)(=O)NC2=NCN(CC(=O)O)CN2)cc1	none
CCN(CC)CCCNC(=O)CCC(=O)NNc1nc2ccccc2c2nc(C)nn12	none
COc1cc(C(=O)Oc2cccc(Nc3ncnc4ccccc34)c2)cc(OC)c1OC	CHO parental Ca 42.6, OX1R antag-1 64.1, OX1R antag-2 56.1
Cc1ccc(S(=O)(=O)n2nc(-n3c(C)ccc3C)c3c(F)cccc32)c2ccccc12	none
COc1ccccc1C(=O)NCCn1cc(SCC(=O)Nc2cc(C)on2)c2ccccc21	OX1R antag-2 42
O=C(Nc1ccc(Cl)cc1)Nc1csc([N+](=O)[O-])c1	CHO parental Ca 65.1, M1 ag parental 16.5, OX1R antag-1 65.0, OX1R antag-2 83.1
COc1ccc(NC(=O)CN(c2ccccc2)S(=O)(=O)N(C)C)cc1Cl	none
CC(=O)c1sc(N/N=C\c2cccc(Br)c2)nc1C	M1 ag parental 16.9
N/C(=N/OC(=O)c1ccc(Cl)cc1)c1ncc([N+](=O)[O-])s1	CHO-K1 Ca antag 29.2
COc1ccc(OC)c(CCNC(=O)c2cccc(NC(=O)C3=C(C)OCCS3)c2)c1	OX1R antag-2 40.8
COc1ccc(-c2cnnc(N/N=C/c3ccc(O)c(OC)c3)n2)cc1	CHO-K1 Ca antag 34.7
Cc1ccc2[nH]c3c(NCc4ccco4)ncnc3c2c1	OX1R antag-2 50
COc1ccc(N2CC(NC(=O)N3CCN(c4ccccc4)CC3)CC2=O)cc1 (centres undefined)	M1 ag parental 16.0
Nc1[nH]c(=O)nc(Nc2ccccc2)c1N=O	OX1R antag-2 55.0
CCSC(=O)N1c2ccc(OC)cc2C=CC1C#N (centres undefined)	none (no result: CHO parental Ca, OX1R antag-1, OX1R antag-2)
CC(C)CN1C(=O)c2ccc(C(=O)Nc3nccs3)cc2C1=O	none
CCOC(=O)c1c(-c2ccccc2)csc1NC(=O)c1ccc(N2C(=O)CCC2=O)cc1	CHO-K1 Ca antag 25
COc1cc(N2CCCC2)c(OC)cc1/C=C1/NC(=S)NC1=O	CHO parental Ca 32.0, M1 ag parental 47.5, CHO-K1 Ca antag 35.4, OX1R antag-1 63.5
O=C1c2ccc(-c3ccc(Cl)c(C(F)(F)F)c3)cc2S(=O)(=O)c2cccc(C(=O)N3CCN(c4ccc(Cl)cn4)CC3)c21	none
O=S(=O)(c1ccc(F)cc1)N1CCCC1	none
COc1ccccc1NC(=O)COC(=O)c1ccc2c(c1)nc(C)n2-c1ccccc1	none
Cc1cc(C(=O)N/N=C/c2cc(Cl)cc([N+](=O)[O-])c2O)n[nH]1	OX1R antag-2 66.4
CCOC(=O)COn1c(=O)c(-c2ccc(OC)cc2)[n+]([O-])c2ccccc21	OX1R antag-2 46
O=C1C=C(c2ccc3cc[nH]c3c2)C[C@@H](c2ccc3c(c2)OCO3)C1	none
Cc1c(NC(=O)Cn2[nH]c(=O)c3ccccc3c2=O)c(=O)n(-c2ccccc2)n1C	none
COc1ccc2nc(C)cc(SCC(=O)NNC(=O)COc3ccc(C)cc3)c2c1	none
COc1ccc2cc(S(=O)(=O)NCCCN3CCOCC3)ccc2c1	none
CNC(=O)OCc1snc(-c2ccccc2)c1COC(=O)NC	none (no result: CHO parental Ca, OX1R antag-1, OX1R antag-2)
CCC(C)c1ccccc1N1CC(C(=O)N2CCN(S(=O)(=O)c3cccc([N+](=O)[O-])c3)CC2)CC1=O (centres undefined)	none (no result: CHO parental Ca, OX1R antag-1, OX1R antag-2)
COc1ccc(-c2cn3cccc(C)c3n2)cc1Br	OX1R antag-2 73.9
COc1ccc(N2CC(NC(=O)Nc3ccccc3)CC2=O)cc1 (centres undefined)	M1 ag parental 15.3
